The values that follow come from ChEMBL document CHEMBL1128208, “(3SR,4aRS,6SR,8aRS)-6-(1H-tetrazol-5-yl)decahydroisoquinoline-3-carboxylic acid, a novel, competitive, systemically active NMDA and AMPA receptor antagonist” (J Med Chem, 1995).

The target of assay [1] is Glutamate receptor ionotropic kainate. Nature of the assay: Binding affinity against Ionotropic glutamate receptor kainate using [3H]-Kainic acid as a radioligand. The class given is protein-complex assay. The method in brief:
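Displacement of [3H]kainic acid from kainate receptor sites. Run in triplicate unless otherwise indicated; IC50 reported.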

In assay [2] the target is Glutamate receptor ionotropic AMPA (Homo sapiens, UniProt P42261+P42262+P42263+P48058). Nature of the assay: Binding affinity against Ionotropic glutamate receptor AMPA using [3H]AMPA as a radioligand. The class given is protein-complex assay.
Another assay addresses Glutamate NMDA receptor. As to the kind of experiment: Binding affinity against NMDA receptor using [3H]-CGS- 19755 as a radioligand in rat. The method in brief:
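Displacement of the selective NMDA-site radioligand [3H]CGS 19755. Run in triplicate unless otherwise indicated; IC50 reported.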

Assay [3] is filed under the species Rattus norvegicus. Nature of the assay: Inhibitory activity against compound induced depolarization of AMPA receptor in rat cortical slice preparation. The class given is functional. The method in brief:
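Cortical slice preparation. Depolarizations evoked by 40 μM AMPA or 40 μM quisqualic acid (QUIS); the value is the IC50 for inhibition of the agonist response.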

The species entered for assay [4] is Rattus norvegicus. Nature of the assay: Inhibitory activity against compound induced depolarization of NMDA receptor in rat cortical slice preparation. The class given is functional. The method in brief: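 Cortical slice preparation. Depolarizations evoked by 40 μM NMDA; the value is the IC50 for inhibition of the NMDA response.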
Assay [5] can be described thus: Binding affinity towards glycine site on the NMDA receptor was determined. The arrangement: species or system Rattus norvegicus.
Assay [6] is filed under the species Rattus norvegicus. Nature of the assay: Compound was evaluated against compound induced depolarization of NMDA receptor in rat cortical slice preparation. The class given is functional. The method in brief:
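Cortical slice preparation in which depolarization was induced by 40 μM NMDA. Antagonism was measured as inhibition of this depolarization, and […].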

A short description of assay [7]: Compound was evaluated for high binding affinity towards glycine site on the NMDA receptor. The arrangement: species or system Rattus norvegicus.
Assay [8] is filed under the species Xenopus sp. Nature of the assay: Compound was evaluated for blocking of depolarization induced by 30 uM NMDA in xenopus oocytes injected with rat brain m-RNA.
The species entered for assay [9] is Xenopus sp. Nature of the assay: Compound was evaluated for blocking of depolarization induced by 30 uM AMPA in xenopus oocytes injected with rat brain m-RNA. In kind it is functional, frog.
The species named for assay [10] is Rattus norvegicus. As to the kind of experiment: Inhibitory activity against compound induced depolarization of Kainic acid receptor in rat cortical slice preparation. In kind it is functional. The method in brief: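 Cortical slice depolarizations evoked by 10 μM kainic acid. Test compound at concentrations up to 100 μM; the value is the IC50 for inhibition.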

Structures are written as SMILES. “And” between values parts separate entries of the source, which are not always exact repeats. Equal entries are not always repeated. Some results are limits rather than exact numbers.

In general, IC50 refers to the concentration at which inhibition is half-maximal. Low values mean greater potency in that assay, high ones weaker potency in that assay. In the case of `O=C(O)[C@@H]1C[C@H]2C[C@@H](c3nnn[nH]3)CC[C@H]2CN1` (stereo in doubt; (+)-6), the IC50 (in assay [1]; in [2]; at Glutamate NMDA receptor; in the assay listed under Rattus norvegicus [3]; in the assay listed under Rattus norvegicus [4]) was above 100 µM throughout.

As a reminder, the Ki is the equilibrium dissociation constant of an inhibitor or competing ligand from its target. A high value points to weaker binding. As for `O=[N+]([O-])c1cc2nc(O)c(O)nc2cc1[N+](=O)[O-]` [DNQX], the Ki in assay [2] amounted to 0.36 µM; in assay [5], 0.39 µM.

Take `O=C1Nc2cc(Cl)ccc2CC1[N+](=O)[O-]` (centres undefined): in the assay listed under Rattus norvegicus [6], the KbS is 6.7 µM and 9.2 µM. In assay [7], this compound registered an IC50 of 0.41 µM.

In the case of `O=C(O)[C@@H]1C[C@H]2C[C@H](c3nnn[nH]3)CC[C@H]2CN1` (racemic), the IC50 in [1] is above 100 µM; in assay [2], above 100 µM; on Glutamate NMDA receptor it was 38.4 µM; in the assay filed under Rattus norvegicus [3] (Rattus norvegicus), above 100 µM; in the assay filed under Rattus norvegicus [4] (Rattus norvegicus) it was 65 µM.

`O=[N+]([O-])c1ccc2cc(NS(=O)(=O)C(F)(F)F)c(O)nc2c1`: the Ki was found to be 0.62 µM in the assay listed under Xenopus sp. [8], 0.6 µM in [2] and 0.37 µM in the assay filed under Xenopus sp. [9].

As to `O=C(O)[C@@H]1C[C@H]2C[C@@H](Cc3nnn[nH]3)CC[C@H]2CN1` (racemic), the IC50 in [1] was above 100 µM; in [2] it was 84.5 µM; in the assay listed under Rattus norvegicus [10] it was above 100 µM; at Glutamate NMDA receptor, 0.82 µM; in the assay listed under Rattus norvegicus [3] (Rattus norvegicus) it was above 100 µM; in the assay listed under Rattus norvegicus [4] (Rattus norvegicus) it was 1.4 µM.

As to `O=C(O)[C@@H]1C[C@H]2C[C@@H](c3nnn[nH]3)CC[C@H]2CN1` (stereo in doubt; (-)-6), the IC50 is 21 µM in assay [1]; 5.7 µM in assay [2]; 1 µM on Glutamate NMDA receptor; 13.2 µM in the assay listed under Rattus norvegicus [3]; 4.1 µM in the assay filed under Rattus norvegicus [4].

As to `O=C(O)[C@@H]1C[C@H]2C[C@@H](CCc3nn[nH]n3)CC[C@H]2CN1` (racemic) [TEZAMPANEL ANHYDROUS], the IC50 is 247 µM in [1]; 31.7 µM in the assay listed under Rattus norvegicus [10]; 26.4 µM on Glutamate NMDA receptor; 6 µM in the assay filed under Rattus norvegicus [3] (Rattus norvegicus); 61.3 µM in the assay listed under Rattus norvegicus [4] (Rattus norvegicus).

Consider `O=C(O)[C@H]1CC[C@H]2CN[C@H](C(=O)O)C[C@H]2C1` (racemic), for which the IC50 (in [2]; in the assay listed under Rattus norvegicus [10]; at Glutamate NMDA receptor; in the assay listed under Rattus norvegicus [3] (Rattus norvegicus); in the assay listed under Rattus norvegicus [4] (Rattus norvegicus)) was above 100 µM in each case.

On to `O=C(O)[C@@H]1C[C@H]2C[C@@H](c3nnn[nH]3)CC[C@H]2CN1` (racemic), for which the half-maximal inhibitory concentration (IC50) in [1] was 31.8 µM; in assay [2], 12.8 µM; in the assay filed under Rattus norvegicus [10] it was above 100 µM; on Glutamate NMDA receptor, 1.6 µM; in the assay filed under Rattus norvegicus [3], 40.9 µM; in the assay filed under Rattus norvegicus [4], 7.5 µM.
